Columns and labels:
[1] = Drug metabolism in sandwich-cultured human hepatocytes treated with 10 uM DB868 after 24 hrs of incubation by HPLC-MS/MS analysis; assay type: ADME, cell-based, Hepatocyte
Summary of the method: (§1)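 Sandwich-cultured hepatocytes were used on day 5 (human) or day 4 (rat) and rinsed with warm phenol-red-free DMEM. They were then exposed to 10 µM DB868 (0.1–0.2% DMSO) at 37°C. Medium and methanol/water cell lysates were collected at 0.5, 2, 4 and 24 h. Analytes were quantified by HPLC/MS/MS with deuterated internal standards; protein by Bradford. Replicates: 6 (human) or 4 (rat).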

Cytochrome P450 1A2 [2] = biological target: T1, Cytochrome P450 1A2 (Homo sapiens, UniProt P05177); test: Activity at human recombinant CYP1A2-mediated drug metabolism treated with 5 uM DB868 after 180 mins incubation by HPLC-UV chromatography; assay type: ADME; details: recombinant enzyme, 15 min, in the assay text read “15 mins” for “180 mins”
T1 sequence (P05177 whole entry): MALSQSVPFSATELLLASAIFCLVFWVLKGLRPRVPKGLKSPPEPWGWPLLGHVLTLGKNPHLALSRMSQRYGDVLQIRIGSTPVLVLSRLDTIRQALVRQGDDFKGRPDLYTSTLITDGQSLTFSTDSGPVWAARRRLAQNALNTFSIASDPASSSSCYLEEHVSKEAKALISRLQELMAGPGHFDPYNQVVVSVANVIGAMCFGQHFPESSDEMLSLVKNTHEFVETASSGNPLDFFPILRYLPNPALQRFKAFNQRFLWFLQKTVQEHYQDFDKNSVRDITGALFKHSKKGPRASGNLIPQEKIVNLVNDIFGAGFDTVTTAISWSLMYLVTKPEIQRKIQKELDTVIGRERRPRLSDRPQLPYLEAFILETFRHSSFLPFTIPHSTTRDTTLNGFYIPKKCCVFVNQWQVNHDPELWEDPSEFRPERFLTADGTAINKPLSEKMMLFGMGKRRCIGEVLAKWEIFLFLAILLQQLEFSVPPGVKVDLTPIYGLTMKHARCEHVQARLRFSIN
Summary of the method: (§2)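 Insect-cell-expressed human or rat P450 (with NADPH-P450 reductase, some also with cytochrome b5) at 0.1 pmol/µL in 100 mM potassium phosphate pH 7.4 with 10 mM MgCl2. DB868 (for M1) or M1 (for M2) was added at 5 µM (0.5% DMSO) and started with 2 mM NADPH. Stopped after 15 min with ice-cold acetonitrile, then HPLC-UV. Duplicate incubations.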

Liver microsome [3] = test: Prodrug conversion in rat liver microsomes assessed as elution time treated with 10 uM DB868 after 180 mins incubation by HPLC-UV chromatography; assay type: ADME; details: 3 h
Summary of the method: (§3)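 HLM or RLM (0.5 mg/mL) were incubated in triplicate in 100 mM phosphate pH 7.4 with 10 mM MgCl2 and an NADPH-regenerating system (1 mM NADP+, glucose 6-phosphate, G6PDH). DB868 was 10 µM. Sampled up to 180 min. Prodrug and metabolites were measured by HPLC-UV at 359 nm and expressed relative to initial prodrug; DB829 LLOQ 50 nM.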

[4] = Drug metabolism in sandwich-cultured human hepatocytes treated with 10 uM DB868 after 4 hrs of incubation by HPLC-MS/MS analysis; assay type: ADME, cell-based, Hepatocyte; summary of the method: as §1
Liver microsome [5] = test: Prodrug conversion in human liver microsomes assessed as elution time treated with 10 uM DB868 after 180 mins incubation by HPLC-UV chromatography; assay type: ADME; details: 3 h; summary of the method: as §3
Cytochrome P450 1A2 [6] = biological target: T2, Cytochrome P450 1A2 (Rattus norvegicus, UniProt P04799); test: Drug metabolism in rat recombinant CYP1A2 treated with at 5 uM DB868 after 180 mins incubation by HPLC-UV chromatography; assay type: ADME; details: recombinant enzyme, 15 min, in the assay text read “15 mins” for “180 mins”; summary of the method: as §2
T2 sequence (P04799 whole entry): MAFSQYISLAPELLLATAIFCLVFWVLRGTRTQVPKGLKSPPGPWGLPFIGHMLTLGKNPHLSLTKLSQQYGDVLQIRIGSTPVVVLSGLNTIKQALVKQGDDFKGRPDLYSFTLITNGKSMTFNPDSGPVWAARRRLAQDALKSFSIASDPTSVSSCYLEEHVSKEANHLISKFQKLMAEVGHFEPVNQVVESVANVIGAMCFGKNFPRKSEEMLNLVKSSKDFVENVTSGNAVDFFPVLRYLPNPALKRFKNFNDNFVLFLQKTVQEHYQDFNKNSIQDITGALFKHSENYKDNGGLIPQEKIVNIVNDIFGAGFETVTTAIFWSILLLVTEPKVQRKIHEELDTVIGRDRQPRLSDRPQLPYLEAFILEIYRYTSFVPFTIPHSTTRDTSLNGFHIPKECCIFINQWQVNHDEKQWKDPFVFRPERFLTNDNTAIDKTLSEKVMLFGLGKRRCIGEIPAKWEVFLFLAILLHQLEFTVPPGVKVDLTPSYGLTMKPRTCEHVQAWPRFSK

Liver microsome [7] = test: Drug metabolism in human liver microsomes assessed as (3Z,3'Z)-6,6'-(furan-2,5-diyl)bis(N'-hydroxynicotinimidamide) formation measured per mg of protein by HPLC-MS/MS analysis; assay type: ADME
Summary of the method: (§4)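 M2 formation kinetics: HLM (0.5 mg/mL) with M1 at 0.1–25 µM in phosphate pH 7.4 with MgCl2, started with 2 mM NADPH. Run 5 min in triplicate under initial-rate conditions. Quantified by HPLC/MS/MS and fitted to the Hill equation (S50, Vmax, n).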

Cytochrome P450 3A4 [8] = biological target: T3, Cytochrome P450 3A4 (Homo sapiens, UniProt P08684); test: Drug metabolism in human recombinant CYP3A4 treated with at 5 uM DB868 after 15 mins incubation by HPLC-UV chromatography; details: recombinant enzyme
T3 sequence (P08684 whole entry): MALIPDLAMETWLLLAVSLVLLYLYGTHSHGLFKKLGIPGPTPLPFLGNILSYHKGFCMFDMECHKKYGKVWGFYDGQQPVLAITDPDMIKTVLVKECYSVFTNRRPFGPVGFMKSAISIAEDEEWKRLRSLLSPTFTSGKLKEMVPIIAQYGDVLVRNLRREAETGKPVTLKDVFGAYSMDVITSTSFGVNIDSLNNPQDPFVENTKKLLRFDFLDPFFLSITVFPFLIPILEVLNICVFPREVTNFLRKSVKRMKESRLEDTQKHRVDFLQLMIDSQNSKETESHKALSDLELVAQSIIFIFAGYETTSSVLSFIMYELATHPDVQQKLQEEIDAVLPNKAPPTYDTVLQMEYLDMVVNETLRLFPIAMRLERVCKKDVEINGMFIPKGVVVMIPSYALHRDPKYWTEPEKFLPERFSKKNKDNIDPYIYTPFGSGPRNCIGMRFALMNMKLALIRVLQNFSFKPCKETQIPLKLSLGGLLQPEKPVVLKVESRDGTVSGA

Cytochrome P450 4F1 = biological target: T4, Cytochrome P450 4F1 (Rattus norvegicus, UniProt P33274); test: Drug metabolism in rat recombinant […] treated with at 5 uM DB868 after 180 mins incubation by HPLC-UV chromatography; assay type: ADME; details: recombinant enzyme, 3 h
T4 sequence (P33274 whole entry): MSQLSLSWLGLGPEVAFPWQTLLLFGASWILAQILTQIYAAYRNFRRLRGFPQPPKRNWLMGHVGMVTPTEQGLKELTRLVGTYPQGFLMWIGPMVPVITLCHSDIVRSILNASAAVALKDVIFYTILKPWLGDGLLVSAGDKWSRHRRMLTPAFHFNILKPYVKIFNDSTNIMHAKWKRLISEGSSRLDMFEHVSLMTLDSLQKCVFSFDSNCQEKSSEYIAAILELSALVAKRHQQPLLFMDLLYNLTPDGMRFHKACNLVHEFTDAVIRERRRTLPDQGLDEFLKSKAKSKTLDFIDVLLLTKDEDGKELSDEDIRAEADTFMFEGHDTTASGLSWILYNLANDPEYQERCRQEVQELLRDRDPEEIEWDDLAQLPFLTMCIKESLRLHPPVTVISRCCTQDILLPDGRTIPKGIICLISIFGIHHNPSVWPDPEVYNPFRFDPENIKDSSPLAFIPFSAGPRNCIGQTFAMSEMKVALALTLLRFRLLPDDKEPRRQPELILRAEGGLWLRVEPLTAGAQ

Cytochrome P450 3A4 [9] = biological target: T3, Cytochrome P450 3A4; test: Activity at human recombinant CYP3A4-mediated drug metabolism treated with 5 uM DB868 after 180 mins incubation by HPLC-UV chromatography; assay type: ADME; details: recombinant enzyme, 15 min, in the assay text read “15 mins” for “180 mins”; summary of the method: as §2
[10] = Drug metabolism in sandwich-cultured rat hepatocytes treated with 10 uM DB868 after 4 hrs of incubation by HPLC-MS/MS analysis; assay type: ADME, cell-based, Hepatocyte; summary of the method: as §1
Cytochrome P450 4F2 = biological target: T5, Cytochrome P450 4F2 (Homo sapiens, UniProt P78329); test: Activity at human recombinant CYP4F2-mediated drug metabolism treated with 5 uM DB868 […] by HPLC-UV chromatography; assay type: ADME; details: recombinant enzyme, 3 h
T5 sequence (P78329 whole entry): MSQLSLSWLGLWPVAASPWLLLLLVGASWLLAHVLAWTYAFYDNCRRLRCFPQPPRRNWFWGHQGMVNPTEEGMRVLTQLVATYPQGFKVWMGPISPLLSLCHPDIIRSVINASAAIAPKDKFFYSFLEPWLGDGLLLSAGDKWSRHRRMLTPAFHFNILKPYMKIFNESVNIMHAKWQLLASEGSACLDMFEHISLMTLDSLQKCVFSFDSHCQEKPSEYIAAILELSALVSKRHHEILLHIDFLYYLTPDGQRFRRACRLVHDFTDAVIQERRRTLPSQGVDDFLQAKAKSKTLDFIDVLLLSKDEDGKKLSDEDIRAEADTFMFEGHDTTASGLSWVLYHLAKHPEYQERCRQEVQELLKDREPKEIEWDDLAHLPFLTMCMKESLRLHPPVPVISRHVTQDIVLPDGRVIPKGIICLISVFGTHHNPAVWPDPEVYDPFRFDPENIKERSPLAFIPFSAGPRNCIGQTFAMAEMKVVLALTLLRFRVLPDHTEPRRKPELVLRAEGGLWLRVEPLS

Liver microsome [11] = test: Drug metabolism in human liver microsomes assessed as (3Z,3'Z)-6,6'-(furan-2,5-diyl)bis(N'-hydroxynicotinimidamide) formation measured by HPLC-MS/MS analysis; assay type: ADME; summary of the method: as §4
[12] = Ratio of drug metabolism in sandwich-cultured human hepatocytes to drug metabolism in sandwich-cultured rat hepatocytes treated with 10 uM DB868 after 24 hrs of incubation by HPLC-MS/MS analysis
Liver microsome [13] = test: Drug level in human liver microsomes treated with 10 uM DB868 prodrug after 180 mins incubation by HPLC-UV chromatography relative to initial prodrug concentration; assay type: ADME; details: 3 h; summary of the method: as §3
Liver microsome [14] = test: Prodrug conversion in rat liver microsomes treated with 10 uM DB868 after 180 mins incubation by HPLC-UV chromatography; assay type: ADME; details: 3 h; summary of the method: as §3
[15] = Drug metabolism in sandwich-cultured rat hepatocytes treated with 10 uM DB868 after 24 hrs of incubation by HPLC-MS/MS analysis; assay type: ADME, cell-based, Hepatocyte; summary of the method: as §1

SMILES | Drug metabolism [1] | Drug metabolism (Cytochrome P450 1A2 [2]) | Retention_time (Liver microsome [3]) [min] | Drug metabolism [4] | Retention_time (Liver microsome [5]) [min] | Drug metabolism (Cytochrome P450 1A2 [6]) | Vmax (Liver microsome [7]) [pmol/min] | Drug metabolism (Cytochrome P450 3A4 [8]) | Drug metabolism (Cytochrome P450 4F1) | Drug metabolism (Cytochrome P450 3A4 [9]) | Drug metabolism [10] | Drug metabolism (Cytochrome P450 4F2) | S50 (Liver microsome [11]) [µM] | Ratio [12] | Drug metabolism (Liver microsome [13]) | Drug metabolism (Liver microsome [14]) | Drug metabolism [15]
N=C(NO)c1ccc(-c2ccc(-c3ccc(C(=N)NO)cn3)o2)nc1 | metabolite_detected | metabolite_detected | 10.5 | metabolite_detected | 10.5 | metabolite_detected | – | – | – | – | – | – | – | – | – | – | –
CO/N=C(/N)c1ccc(-c2ccc(-c3ccc(/C(N)=N/O)cn3)o2)nc1 | – | metabolite_detected | 14.5 | metabolite_detected | 14.5 | metabolite_detected | 180 | metabolite_detected | metabolite_detected | metabolite_detected | metabolite_detected | metabolite_detected | 18 | – | – | – | –
Cl.N=C(N)c1ccc(-c2ccc(-c3ccc(C(=N)N)cn3)o2)nc1 | metabolite_detected | – | – | – | 5.8 | – | – | – | – | – | – | – | – | 7800 | metabolite_detected | metabolite_not_detected | metabolite_detected
CO/N=C(\N)c1ccc(-c2ccc(-c3ccc(C(=N)N)cn3)o2)nc1 | metabolite_detected | – | 12.3 | metabolite_detected | 12.3 | – | – | – | – | – | metabolite_detected | – | – | – | – | – | metabolite_detected
N=C(N)c1ccc(-c2ccc(-c3ccc(/C(N)=N/O)cn3)o2)nc1 | – | – | 8.3 | – | 8.3 | – | – | – | – | – | – | – | – | – | – | – | –
